Source: publication PMC3873380 (Molecular pharmaceutics, 2013)

System: SK-OV-3 cells
Assay: Confocal microscopy on live cells
Type: cell-based, human
Details: F′-PEpYLGLD 5 μM alone, opti-MEM, 2 h, 37 °C
Outline: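 SK-OV-3 seeded at 1 × 10^5 cells/well on coverslips overnight in EMEM, then rinsed with opti-MEM. Exposed to treatments in opti-MEM for 2 h at 37 °C, washed three times with PBS and mounted. Imaged by laser scanning confocal, 20× objective, sequential frame mode. Channels: FITC (ex 488, em 500–550 nm), DAPI (ex 405, em 425–475 nm), DIC.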

With F′-PEpYLGLD the “intracellular fluorescence of F′-PEpYLGLD alone (confocal)” value was “No green fluorescence was observed”.
